According to ChEMBL document CHEMBL1139243, “Synthesis and biological evaluation of a 2-aryl polyhydroxylated pyrrolidine alkaloid-based library” (Bioorg Med Chem, 2008):
pIC50, pKi: −log10 of the molar value.

How the values were obtained:
[1] = Inhibition of Bacillus stearothermophilus alpha-glucosidase; parameters: species or system Geobacillus stearothermophilus
Summary of the method: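 Bacillus stearothermophilus α-glucosidase at 0.25–1 units per mL in 100 mM sodium phosphate, pH 6.8, room temperature. Substrate is p-nitrophenyl glycopyranoside at twice Km, with Km 1.5 mM from a Michaelis–Menten fit. Initial hydrolysis rates read at 405 nm. Compounds screened first at a single high concentration; active ones retested at lower concentrations for IC50.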

[2] = Inhibition of Helix pomatia beta-mannosidase
Summary of the method: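 β-Mannosidase at 0.25–1 units per mL in 100 mM sodium citrate, pH 6.4, room temperature. p-Nitrophenyl glycopyranoside substrate at twice its Michaelis–Menten Km. Initial velocities read at 405 nm. Compounds screened first at a single concentration; those active titrated lower for IC50.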

[3] = Inhibition of yeast alpha-glucosidase; parameters: species or system Saccharomyces cerevisiae
Summary of the method: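 Yeast α-glucosidase at 0.25–1 units per mL in 100 mM sodium phosphate, pH 6.8, room temperature. p-Nitrophenyl glycopyranoside substrate at twice Km, with Km 0.19 mM from a Michaelis–Menten fit. Initial velocities monitored at 405 nm. Compounds screened first at a single concentration; actives titrated lower to get IC50.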

[4] = Inhibition of almond beta-glucosidase; parameters: species or system Prunus dulcis
Summary of the method: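 β-Glucosidase at 0.25–1 units per mL in 100 mM sodium phosphate buffer, pH 6.8, room temperature. p-Nitrophenyl glycopyranoside substrate at twice its Michaelis–Menten Km. Initial hydrolysis rates read spectrophotometrically at 405 nm. Compounds screened first at one concentration; actives retested at lower levels for IC50.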

[5] = Inhibition of yeast alpha-glucosidase by Lineweaver-Burke double reciprocal plot; parameters: species or system Saccharomyces cerevisiae

Row | Compound | pIC50 [1] | pIC50 [2] | pIC50 [3] | pIC50 [4] | pKi [5]
1 | COc1ccc([C@H]2[C@H](O)[C@@H](O)[C@H](CO)N2C)cc1 | < 3.70 | < 3.70 | < 3.70 | < 3.70 | 
2 | COc1ccc([C@H]2N[C@H](CO)[C@@H](O)[C@@H]2O)cc1 | 5.06 | 4.68 | 6.30 | 3.91 | 
3 | COc1ccc([C@@H]2N[C@@H](CO)[C@H](O)[C@H]2O)cc1O [L-RADICAMINE A] | < 3.70 | 3.95 | < 3.70 | < 3.70 | 
4 | COc1ccc(OC)c([C@@H]2[C@@H](O)[C@H](O)[C@@H](CO)N2C)c1 | < 3.70 | < 3.70 | < 3.70 | < 3.70 | 
5 | OC[C@H]1N[C@H](c2ccc(O)cc2)[C@@H](O)[C@@H]1O [RADICAMINE B] | 5.00 | < 3.70 | 4.62 | < 3.70 | 
6 | COc1ccc(OC)c([C@H]2N[C@H](CO)[C@@H](O)[C@@H]2O)c1 | 5.40 | < 3.70 | 5.59 | 3.77 | 
7 | COc1ccc([C@H]2N[C@H](CO)[C@@H](O)[C@@H]2O)cc1O [RADICAMINE A] | 4.92 | 4.18 | 5.38 | < 3.70 | 
8 | COc1ccc([C@@H]2[C@@H](O)[C@H](O)[C@@H](CO)N2C)cc1O | < 3.70 | 3.74 | 4.55 | < 3.70 | 
9 | COc1ccc([C@@H]2[C@@H](O)[C@H](O)[C@@H](CO)N2C)c(OC)c1 | < 3.70 | 4.07 | < 3.70 | < 3.70 | 
10 | CCCCN1[C@H](CO)[C@@H](O)[C@H](O)[C@H]1c1ccc(OC)c(O)c1 | < 3.70 | < 3.70 | < 3.70 | < 3.70 | 
11 | COc1ccc([C@H]2N[C@H](CO)[C@@H](O)[C@@H]2O)cc1OC | 5.74 | 4.28 | 5.96 | 4.47 | 6.15
12 | COc1ccc([C@@H]2N[C@@H](CO)[C@H](O)[C@H]2O)cc1 | < 3.70 | < 3.70 | 4.68 | < 3.70 | 
13 | OC[C@H]1N[C@H](c2ccccc2)[C@@H](O)[C@@H]1O | 4.44 | 4.03 | 5.00 | 3.71 | 
14 | COc1ccc([C@H]2N[C@H](CO)[C@@H](O)[C@@H]2O)c(OC)c1 | 5.08 | 3.76 | 5.11 | 4.02 | 
15 | COc1ccc([C@@H]2[C@@H](O)[C@H](O)[C@@H](CO)N2C)cc1 | 5.04 | 4.21 | 4.42 | < 3.70 | 
16 | COc1ccc([C@@H]2N[C@@H](CO)[C@H](O)[C@H]2O)cc1OC | < 3.70 | < 3.70 | 5.22 | < 3.70 | 
17 | COc1cccc([C@H]2N[C@H](CO)[C@@H](O)[C@@H]2O)c1 | 4.51 |  | 5.62 |  | 
18 | COc1ccc([C@@H]2[C@@H](O)[C@H](O)[C@@H](CO)N2C)cc1OC | 4.62 | < 3.70 | 4.14 | < 3.70 | 
